Screening data: PubChem, several laboratories
NR1D1 modulator – modulators of Rev-erb alpha DNA binding, primary screen, biochemical, FITC-DNA, fluorescence polarization, uHTS; Nuclear receptor subfamily 1 group D member 1 (Homo sapiens), P20393; Rev-erbα–FITC-DNA binding, 90 min; activity, % at 10 µM; actives 0.79% (n = 370,000);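 active = activity above about 14%, limit read from the data; passing the limit was not always enough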;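 note: 0% = DMSO wells with 35 nM protein and 100% = DMSO wells with 750 nM protein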
Target sequence (P20393 whole entry, looked up): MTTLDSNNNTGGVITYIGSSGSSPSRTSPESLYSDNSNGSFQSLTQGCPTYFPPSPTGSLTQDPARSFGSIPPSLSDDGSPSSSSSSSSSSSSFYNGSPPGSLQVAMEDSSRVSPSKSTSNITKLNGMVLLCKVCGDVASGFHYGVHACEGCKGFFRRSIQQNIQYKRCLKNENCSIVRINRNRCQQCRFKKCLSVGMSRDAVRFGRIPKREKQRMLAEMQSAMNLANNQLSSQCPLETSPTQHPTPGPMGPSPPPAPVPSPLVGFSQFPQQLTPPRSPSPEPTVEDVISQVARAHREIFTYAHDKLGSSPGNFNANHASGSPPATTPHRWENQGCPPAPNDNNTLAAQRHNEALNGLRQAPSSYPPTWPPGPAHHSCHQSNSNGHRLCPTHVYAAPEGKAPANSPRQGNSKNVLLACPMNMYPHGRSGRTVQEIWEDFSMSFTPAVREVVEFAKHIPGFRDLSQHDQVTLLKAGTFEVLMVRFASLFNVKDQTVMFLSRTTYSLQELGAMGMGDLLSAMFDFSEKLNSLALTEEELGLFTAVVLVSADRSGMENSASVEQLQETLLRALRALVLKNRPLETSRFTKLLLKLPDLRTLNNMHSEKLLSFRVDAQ
PG9 Ab binder – binders of HIV-1 gp120 antibody PG9, primary screen, biochemical, TR-FRET; HIV-1 gp120 / PG9 antibody interaction; TR-FRET gp120-PG9 antibody binding; inhibition, % at 6.7 µM; actives 0.43% (n = 360,000); in the data active = inhibition above about 8.5%
NR2E3 ag-1 – inhibitors of NR2E3-RetCOR corepressor binding, primary screen, NR2E3 agonist project, biochemical, TR-FRET, GST-NR2E3, biotin-RetCOR; 1536-well; inhibition of corepressor binding, % at 4.78 µM; actives 0.12% (n = 320,000); AID 2300, 2010;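 active = percent inhibition above the cutoff of mean plus 3 SD of all tested compounds, set per screening campaign, cut at about 20% in these data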;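 note: 0% = DMSO wells and 100% = biotin wells as full block of FRET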
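System: GST-tagged NR2E3 plus biotinylated RetCOR corepressor; Buffer or medium: pH 7.5 Tris-based buffer; Probe or stimulus: RetCOR corepressor, biotinylated, 7 nM; Doses: compound at 4.8 µM, single dose; Schedule: 5 h incubation at 4 °C; Technique: time-resolved FRET; Evaluation: percent inhibition of TR-FRET ratio; Replication: one well per compound, singlicate testing.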
GalR3 antagonist – GalR3 antagonists in HEK293 cells, primary screen, cell-based, fluorescence readout | Galanin receptor type 3 (Homo sapiens), O60755 | inhibition, % at 3 µM | HEK293 GalR3-CNG cAMP membrane potential fluorescence; galR3 body fused to GalR1 C-terminus | actives 0.44% (n = 360,000);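 active = inhibition above the screen-wide average plus 3 SD, cut at about 13% in these data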;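 note: forskolin and galanin both at EC90 stimulate the cells; cAMP rise reported by CNG channel membrane potential dye signal; 0% = forskolin plus galanin with DMSO and 100% = forskolin alone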
NR2E3 ag-2 – NR2E3 agonists in two-hybrid cells, primary screen, cell-based, luminescence, CHO-S, Gal4-NCOR/VP16-NR2E3. inhibition of corepressor binding, % at 3.98 µM. AID 602229, 2012. Photoreceptor-specific nuclear receptor (Homo sapiens), Q9Y5X4. luciferase. actives 0.35% (n = 360,000);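 active = inhibition above the mean of all tested compounds plus 3 SD, cut at about 70% in these data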;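 note: 0% = DMSO with NR2E3 transfected cells and 100% = cells lacking NR2E3 construct; higher means lower luciferase signal from less NR2E3 corepressor binding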
NR2E3 ag conf – NR2E3 agonist confirmation in cells, cell-based, luminescence, CHO-S two-hybrid; shares compounds with NR2E3 ag-2; actives 51% (n = 2,300); inhibition, % at 3.98 µM; CHO-S mammalian two-hybrid NR2E3-NCOR, luciferase luminescence;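 active = average inhibition above a cutoff equal to the mean inhibition of all tested compounds plus one SD, cut at about 70% in these data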;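 note: 0% = DMSO in NR2E3 cells and 100% = DMSO in cells lacking NR2E3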
GAL4-VP16 luc – GAL4-VP16 reporter modulators, confirmation, counter-screen for NR2E3 agonist project, cell-based, luminescence, CHO-S, high throughput. shares compounds with NR2E3 ag-2. CHO-S GAL4-VP16 luciferase reporter. inhibition, % at 3.98 µM. actives 29% (n = 2,300). AID 624379, 2012;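 active = mean inhibition above a cutoff equal to the average over all tested compounds plus one standard deviation, cut at about 70% in these data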;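 note: luciferase from a UAS reporter driven by GAL4-VP16 transactivation; 0% = DMSO with VP16-transfected cells and 100% = DMSO with cells lacking VP16; higher means less reporter light so more repression of VP16 activity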
* = called active by the depositor; x = no result given. This is a sample that favours compounds with a hit; in the whole collection about 1.8% have one here.

SMILES | NR1D1 modulator | PG9 Ab binder | NR2E3 ag-1 | GalR3 antagonist | NR2E3 ag-2 | NR2E3 ag conf | GAL4-VP16 luc
CC(C)(C)OC(=O)N1CCC2CCN(S(=O)(=O)c3ccccc3)CC21 (centres undefined) | -1 | 0 | x | -7 | x | x | x
Cc1sc(NC(=O)c2cccc(N3C(=O)CCC3=O)c2)nc1-c1ccccc1 | -3 | 0 | -1 | -2 | -10 | x | x
O=C(O)C1Nc2c(Cl)cc(Cl)c(Cl)c2C2C=CCC12 (centres undefined) | -38 | 0 | 5 | -6 | -39 | x | x
O=C(Nc1cccc(S(=O)(=O)N2CCCCC2)c1)c1ccccc1NS(=O)(=O)c1ccc(F)cc1 | 1 | -2 | -1 | -5 | 86* | 98* | 71*
NC(=O)c1ccsc1NC(=O)COC(=O)Cc1c[nH]c2ccccc12 | 1 | -1 | 0 | -7 | -7 | x | x
COc1cc(CN(C)c2ncnc3sccc23)ccc1OC(F)F | -3 | 1 | 3 | -8 | 84* | 74* | 61
O=C(NCCc1ccccc1)OCc1cn(-c2ccc(F)c(F)c2)nn1 | -7 | x | x | x | x | x | x
COCCNC(=O)CSCc1nc(-c2ccc(SC)cc2)oc1C | -2 | 3 | 3 | -1 | 92* | 85* | 86*
C=C(C)CN1C(=O)C(C)SC1=NN=C1SCC(=O)N1C (centres undefined) | -10 | -1 | x | -7 | 15 | x | x
Cc1cccc(C)c1NC(=O)Cn1nnc(-c2ccncc2)n1 | -6 | x | x | x | x | x | x
O[C@@H]1[C@@H](O)C=C2CCN3Cc4cc5c(cc4[C@H]1C23)OCO5 (some centres undefined) | 0 | 1 | 2 | x | 89* | 92* | 85*
COc1ccccc1-c1oc2ccccc2c1-c1ccccc1OC | 7 | -1 | x | -6 | -9 | x | x
N#C/C(=N\Nc1ccc(Cl)cc1)C(=O)c1ccccc1 | 1 | -1 | 3 | -3 | 99* | 100* | 91*
N#Cc1cc2c(nc1SCC(=O)O)CCCC2 | 0 | -2 | 6 | -2 | -25 | x | x
COc1ccc(CC(=O)N2CCN(C(=O)Cc3ccc(OC)cc3)CC2)cc1 | 6 | 0 | -1 | -3 | -23 | x | x
CCOc1ccc(NS(=O)(=O)c2ccc3c(c2)N(C(C)=O)CCS3)cc1 | -3 | -2 | 3 | -9 | 55 | 7 | 13
Cn1nnnc1Sc1ncnc2scc(-c3ccccc3Br)c12 | -1 | -2 | 3 | -6 | 64 | 27 | 59
CCOc1ccc(NS(=O)(=O)c2ccc(C(=O)N3CCCCC3)cc2)cc1 | -5 | 0 | 0 | -3 | 58 | 40 | 54
O=C(c1cccc(C(F)(F)F)c1)N1CC[C@H]2[C@H](CCCN2Cc2ccccc2)C1 | -1 | x | x | x | x | x | x
CCOC(=O)c1sc2nc(C)nc(NCc3ccc(F)cc3)c2c1C | 1 | 0 | 0 | -5 | 29 | x | x
O=[N+]([O-])c1ccc(Sc2cccc[n+]2[O-])c2nonc12 | 3 | -2 | x | -6 | 102* | -44 | -7
COc1cccc(N2CCN(C(=O)c3ccc(CS(=O)c4ccccc4Cl)o3)CC2)c1 (centres undefined) | 1 | 0 | 0 | 3 | 48 | 16 | 16
CC(=O)N1CCN(C(=O)c2ccc(Cl)c(S(=O)(=O)N3CC(C)OC(C)C3)c2)CC1 (centres undefined) | -4 | -1 | x | -1 | 49 | 0 | 4
CC(C)(C)c1ccc(CSc2nc(N)cc(=O)[nH]2)cc1 | x | x | 0 | x | 96* | 76* | 54
CC(C)COc1ccc(S(=O)(=O)NNC(=O)c2cc3ccccc3o2)cc1 | 0 | -2 | 0 | -4 | 75* | 76* | 68
SMILES | NR1D1 modulator | PG9 Ab binder | NR2E3 ag-1 | GalR3 antagonist | NR2E3 ag-2 | NR2E3 ag conf | GAL4-VP16 luc
CCCCOCCCNC(=O)C[C@H]1C[C@@]2(C(=O)OC)C(=C[C@H](C(C)C)O[C@@H]2C2CC2)N(Cc2ccc(Cl)cc2Cl)C1=O | -3 | x | x | x | x | x | x
Cc1ccc(-c2n[nH]c(=S)n2-c2ccccc2)cc1 | -4 | 3 | -1 | 0 | -12 | x | x
CC(C)(C)c1ccc(-c2noc(CCC(N)=O)n2)cc1 | -5 | -2 | 0 | -4 | 80* | 78* | 77*
Cn1c(=O)c2[nH]c(COc3ccc(C(C)(C)C)cc3)nc2n(C)c1=O | x | x | 2 | x | 69 | 87* | 72*
CC[C@@H]([C@H](C)O)n1ncn(-c2ccc(N3CCN(c4ccc(OC[C@@H]5CO[C@@](Cn6cncn6)(c6ccc(F)cc6F)C5)cc4)CC3)cc2)c1=O | -1 | x | x | x | x | x | x
Cc1ccc(S(=O)(=O)Nc2ccc(N3CCCCC3)cc2)cc1 | -3 | -1 | 3 | -5 | 31 | x | x
CCOC(=O)c1c(NC(=O)/C=C\C(=O)O)sc(C)c1-c1ccccc1 | 0 | -1 | 3 | -2 | -5 | x | x
Cc1ccc(S(=O)(=O)CC2CSc3nc4ccccc4n32)cc1 (centres undefined) | 0 | -1 | -1 | -11 | 74* | 93* | 70
Cc1ccc([C@@H]2CC=C(C(=O)O)[C@H](c3ccc(Br)cc3)N2S(=O)(=O)c2ccccc2C)cc1 | -5 | 0 | x | -5 | 64 | 16 | 3
O=C(C1CC1)N1CCc2cc(S(=O)(=O)NCC3COc4ccccc4O3)ccc21 (centres undefined) | 2 | -1 | 2 | -5 | 56 | 54 | 55
CC(C)Cc1ccc(C(C)C(=O)Nc2cccnc2)cc1 (centres undefined) | -6 | 0 | 0 | -12 | 50 | 89* | 76*
CN1c2ccccc2Sc2ccc(CC(=O)O)cc21 | 0 | x | x | x | x | x | x
CCOC(=O)Cn1c(=O)c(-c2cc(Br)ccc2N)nc2ccccc21 | 13 | -3 | 1 | -4 | 76* | 80* | 68
O=C(Nc1nc(-c2ccccn2)cs1)Nc1ccc(F)cc1F | 1 | 0 | 0 | -6 | 70* | 36 | -20
COC(=O)[C@@]12CCCCC3=C1N(CCC3)C(=O)[C@H]2CC(=O)N1CCSCC1 | -1 | x | x | x | x | x | x
NC(=S)NN=Cc1nccc2ccccc12 | 4 | -1 | x | -1 | 75* | 15 | -17
Cc1ccc2nc(NC(=O)CN3CCN(c4ccccn4)CC3)sc2c1 | -1 | -2 | -2 | -13 | -13 | x | x
O=C(NCCc1c[nH]c2ccccc12)[C@H](Cc1c[nH]c2ccccc12)NC1(C(=O)NC2CCCCC2)CCCCCCC1 | 2 | x | x | x | x | x | x
